According to ChEMBL document CHEMBL1159304, “Cryphonectric acid and other minor metabolites from a hypovirulent strain of Cryphonectria parasitica” (J Nat Prod, 2002):
The source made the active and inactive calls. The rule behind the calls is not given here.

Assays:
[1] = Cytotoxicity against bovine endothelial cells at 50 uM; format: cell-based, Bos taurus; conditions: cattle, endothelial cell
[2] = Cytotoxicity against bovine endothelial cells at 12.5 uM; format: cell-based, Bos taurus; conditions: cattle, endothelial cell
[3] = system: Endothelial cell; assay: Antiangiogenic activity in bovine endothelial cells assessed as inhibition of cell migration at 50 uM; format: functional, cell-based; conditions: Bos taurus
[4] = system: Endothelial cell; assay: Antiangiogenic activity in bovine endothelial cells assessed as inhibition of cell migration at 12.5 uM; format: functional, cell-based; conditions: Bos taurus
[5] = system: Solanum lycopersicum; assay: Inhibition of tomato seedling growth at 100 uM; format: functional
In short: (§1)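 Tomato seedlings were conditioned 24 h in water, which was then replaced with filter-sterilized (0.2 µm) test solutions at 2, 0.2, 0.1 or 0.01 mM. Phytotoxic symptoms and root growth inhibition were scored at 24, 48 and 72 h. Each assay was run twice on 10 replicate seedlings.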

[6] = system: Solanum lycopersicum; assay: Induction of necrotic symptoms in tomato leaves up to 2 mM by tomato seedling bioassay; format: functional, organism-based; in short: as §1
[7] = system: Solanum lycopersicum; assay: Inhibition of tomato seedling growth at 10 uM; format: functional; design: scale not given: the % may be the effect or the level left; in short: as §1
[8] = system: Solanum lycopersicum; assay: Inhibition of tomato seedling growth at 200 uM; format: functional, organism-based; in short: as §1

## O=C(O)c1cc(O)c(C2OC(=O)c3c(O)cc(O)cc32)c(O)c1 (stereo not given) [CRYPHONECTRIC ACID]
[1]
  Activity: Non-toxic
[2]
  Activity: Non-toxic
[3]
  Activity: inactive
[4]
  Activity: inactive
[5]
  Activity: Active
[6]
  Activity: inactive

## COc1cc(O)c2c(=O)oc(CC(C)O)cc2c1 (stereo not given) [DIAPORTHIN]
[7]
  Activity: 50%
[5]
  Activity: 75%
[6]
  Activity: inactive
[8]
  Activity: Active
